This passage reports IC50 and inhibition results from ChEMBL document CHEMBL1212886, “New N-(phenoxydecyl)phthalimide derivatives displaying potent inhibition activity towards alpha-glucosidase” (Bioorg Med Chem, 2010).

Assay [1] can be described thus: Inhibition of Saccharomyces cerevisiae alpha-glucosidase after 10 mins. In a few lines: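 Yeast α-glucosidase, 25 mU/mL final, in 10 mM phosphate buffer pH 7.28, preincubated with test compound (DMSO) 5 min at 37 °C. p-NPG substrate 80 μM final; stopped after 10 min with 0.5 M Na2CO3; 4-nitrophenol read at 400 nm against DMSO control. Eight concentrations; triplicate, at least two runs; IC50 taken graphically from percent activity vs log concentration.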

Assay [2] concerns Prunus dulcis. Kind of assay: Inhibition of almond beta-glucosidase at 25 uM after 10 mins. In a few lines: (§1)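 Enzyme 12.5 mU per sample in buffer: β-glucosidase, 50 mM sodium citrate pH 5.0; α-mannosidase, 10 mM sodium acetate pH 4.5; α-galactosidase, 50 mM potassium phosphate pH 6.5. Compound in DMSO at 25 µM, preincubated 5 min at 37 °C; substrate added at 80 μM final; stopped after 10 min with 1 M Na2CO3. Absorbance compared with DMSO control; triplicate.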

The subject of assay [3] is Canavalia ensiformis. Kind of assay: Inhibition of Canavalia ensiformis alpha-mannosidase at 25 uM after 10 mins. In a few lines:
as §1

The target of assay [4] is Alpha-galactosidase (Coffea arabica) (UniProt Q42656). Put plainly: Inhibition of green coffee bean alpha-galactosidase at 25 uM after 10 mins. In short, it runs like this: as §1
Alpha-galactosidase (Coffea arabica), sequence (Q42656 16-378 limits assumed): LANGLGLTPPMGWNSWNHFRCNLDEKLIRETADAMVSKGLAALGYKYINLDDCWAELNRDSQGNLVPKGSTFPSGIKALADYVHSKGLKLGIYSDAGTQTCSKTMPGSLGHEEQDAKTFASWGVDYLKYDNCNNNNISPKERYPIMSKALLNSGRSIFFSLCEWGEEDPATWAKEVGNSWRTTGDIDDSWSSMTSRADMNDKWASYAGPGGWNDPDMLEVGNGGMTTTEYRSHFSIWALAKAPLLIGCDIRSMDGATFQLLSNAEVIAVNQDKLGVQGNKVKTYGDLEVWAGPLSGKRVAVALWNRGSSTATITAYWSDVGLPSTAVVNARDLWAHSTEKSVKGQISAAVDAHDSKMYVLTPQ
For assay [5], the system named is SH-SY5Y. Put plainly: Cytotoxicity against human SH-SY5Y cells after 2 hrs by MTT assay. Format: functional, cell-based. In a few lines: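 SH-SY5Y neuroblastoma cells exposed to compound at 5 μM and at a second concentration for 2 h. MTT (5 mg/mL in DMEM + 10% FBS) then added, 4 h at 37 °C. Supernatant removed, formazan dissolved in DMSO, absorbance read at 540 nm. Sextuplicate, repeated twice.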

Each structure is given as a SMILES string. The source made the active and inactive calls. The rule behind the calls is not given here.

A word on the IC50: it is the concentration at which inhibition is half-maximal. Low readings indicate higher potency, high ones lower potency.

Regarding `Cc1cc(Cl)ccc1OCCN1C(=O)c2ccccc2C1=O`, the IC50 in assay [1] was found to be 14.8 µM. With `O=C1c2ccccc2C(=O)N1CCCCCCCCCCOc1ccc(Cl)cc1Cl`, the IC50 in assay [1] was 1.19 µM. On to `O=C1c2ccccc2C(=O)N1CCCCCCCCCCOc1cc(Cl)c(Cl)cc1[N+](=O)[O-]`, for which inhibition in assay [1] was half-maximal at 0.52 µM (IC50). Moreover, the inhibition result in assay [2], in assay [3], in assay [4] and in assay [5] was “inactive” each time.

In assay [1], `Cc1cc([N+](=O)[O-])cc(C)c1OCCCCCCCCCCN1C(=O)c2ccccc2C1=O` showed an IC50 of 1.32 µM.

In assay [1], `O=C1c2ccccc2C(=O)N1CCCCCCCCCCOc1ccccc1` displayed an IC50 of 2.5 µM. Same read-out and setting: next, `O=C1c2ccccc2C(=O)N1CCCCCCCCCCOc1ccccc1[N+](=O)[O-]`: 1.78 µM; `Cc1cc(Cl)ccc1OCCCN1C(=O)c2ccccc2C1=O`: 8.9 µM; `Cc1cc(Cl)cc(C)c1OCCCN1C(=O)c2ccccc2C1=O`: 9.5 µM. On the same count and under the same terms, with `O=C1c2ccccc2C(=O)N1CCCCCCCCCOc1ccccc1` the figure was 3.04 µM; with `O=C1c2ccccc2C(=O)N1CCCOc1cccc(Cl)c1Cl`, 15 µM. Compound `O=C1c2ccccc2C(=O)N1CCCCCCCCCCOc1ccc(Cl)cc1` showed an IC50 in assay [1] of 1.2 µM. Same read-out and setting: next, `O=C1c2ccccc2C(=O)N1CCCCCCCCCCOc1ccc([N+](=O)[O-])c(C(F)(F)F)c1`: 0.83 µM. Still for that read-out and setting: with `OC[C@H]1NC[C@H](O)[C@@H](O)[C@@H]1O` [DUVOGLUSTAT] the figure was 52 µM. On to `O=C1c2ccccc2C(=O)N1CCCCCCCCCCOc1cccc([N+](=O)[O-])c1`, for which the IC50 in assay [1] amounted to 1.07 µM. The same measure, in the same setting: with `O=C1c2ccccc2C(=O)N1CCCCCCCCCCOc1ccc([N+](=O)[O-])cc1` the figure was 0.86 µM; with `Cc1ccc(OCCCCCCCCCCN2C(=O)c3ccccc3C2=O)cc1`, 2.1 µM; with `O=C1c2ccccc2C(=O)N1CCCCCCCCCCOc1ccc(Cl)c(Cl)c1`, 1 µM. Still for that read-out and setting: with `O=C1c2ccccc2C(=O)N1CCCCCCCCCCOc1ccc(C(F)(F)F)cc1[N+](=O)[O-]` the figure was 1.31 µM; with `O=C1c2ccccc2C(=O)N1CCCCCOc1ccccc1`, 20.2 µM. On the same count and under the same terms, with `O=C1c2ccccc2C(=O)N1CCCCCCCCCCOc1cccc(Cl)c1` the figure was 1.09 µM. For `O=C1c2ccccc2C(=O)N1CCCCCCCCCCOc1c(Cl)cc(Cl)cc1[N+](=O)[O-]`, in assay [1], the IC50 amounted to 0.75 µM. Also, the inhibition result in assay [2], in assay [3], in assay [4] and in assay [5] was “inactive” in each case.

For `Cc1cc([N+](=O)[O-])c(Cl)cc1OCCCCCCCCCCN1C(=O)c2ccccc2C1=O`, half-maximal inhibition in assay [1] (IC50) was put at 0.65 µM. Further, the inhibition result in assay [2], in assay [3], in assay [4] and in assay [5] was “inactive” in each case. For `O=C1c2ccccc2C(=O)N1CCCCCCCCOc1ccccc1`, inhibition in assay [1] was half-maximal at 6.5 µM (IC50). Same read-out and setting: with `Cc1cc(Cl)c([N+](=O)[O-])c(C)c1OCCCCCCCCCCN1C(=O)c2ccccc2C1=O` the figure was 3.6 µM; with `O=C1c2ccccc2C(=O)N1CCCCCCCCCCOc1ccc(C(F)(F)F)cc1`, 0.83 µM; with `Cc1ccc(Cl)cc1OCCCCCCCCCCN1C(=O)c2ccccc2C1=O`, 0.91 µM. Still for that read-out and setting: next, `O=C1c2ccccc2C(=O)N1CCOc1ccccc1`: 296 µM; `O=C1c2ccccc2C(=O)N1CCCOc1ccc(Cl)c(Cl)c1`: 7.55 µM; `O=C1c2ccccc2C(=O)N1CCCCCCCCCCOc1ccc([N+](=O)[O-])cc1[N+](=O)[O-]`: 0.97 µM. The same measure, in the same setting: with `O=C1c2ccccc2C(=O)N1CCOc1ccc(Cl)cc1` the figure was 94 µM. With `O=C1c2ccccc2C(=O)N1CCCOc1ccccc1`, half-maximal inhibition in assay [1] (IC50) was put at 240 µM. Still for that read-out and setting: with `Cc1cc(Cl)cc(C)c1OCCCCCCCCCCN1C(=O)c2ccccc2C1=O` the figure was 1.34 µM. Same read-out and setting: with `Cc1cccc(C)c1OCCCCCCCCCCN1C(=O)c2ccccc2C1=O` the figure was 3.25 µM; with `O=C1c2ccccc2C(=O)N1CCCCOc1ccccc1`, 33 µM. Same read-out and setting: next, `Cc1cc(Cl)cc(C)c1OCCN1C(=O)c2ccccc2C1=O`: 13 µM; `O=C1c2ccccc2C(=O)N1CCCOc1ccc(Cl)cc1`: 59 µM. `O=C1c2ccccc2C(=O)N1CCCCCCCCCCOc1ccc(Cl)cc1[N+](=O)[O-]` came in with an IC50 in assay [1] of 0.475 µM. Moreover, the inhibition entry in assay [2], in assay [3], in assay [4] and in assay [5] was “inactive” throughout.

As to `O=C1c2ccccc2C(=O)N1CCCCCCOc1ccccc1`, the concentration for half-maximal inhibition (IC50) in assay [1] is 10.3 µM.
